Assay results reported in ChEMBL document CHEMBL2029242 (J Med Chem, 2012).

Tests used:
[1] = biological target: Phosphatidylinositol 4,5-bisphosphate 3-kinase catalytic subunit beta isoform (Homo sapiens, UniProt P42338); assay: Inhibition of PIK3-CB in human HEK293 cells after 1 hr by competition binding assay; type: cell-based
How it was run: (§1)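 Unbound kinase was captured on immobilized affinity ligand and quantified by qPCR. Kd came from eleven serial 3-fold dilutions, as the mean of duplicates.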

[2] = biological target: Serine/threonine-protein kinase PLK1 (Homo sapiens, UniProt P53350); assay: Inhibition of PLK1 in human HEK293 cells after 1 hr by competition binding assay; type: cell-based
Chain of Serine/threonine-protein kinase PLK1 (P53350 whole entry): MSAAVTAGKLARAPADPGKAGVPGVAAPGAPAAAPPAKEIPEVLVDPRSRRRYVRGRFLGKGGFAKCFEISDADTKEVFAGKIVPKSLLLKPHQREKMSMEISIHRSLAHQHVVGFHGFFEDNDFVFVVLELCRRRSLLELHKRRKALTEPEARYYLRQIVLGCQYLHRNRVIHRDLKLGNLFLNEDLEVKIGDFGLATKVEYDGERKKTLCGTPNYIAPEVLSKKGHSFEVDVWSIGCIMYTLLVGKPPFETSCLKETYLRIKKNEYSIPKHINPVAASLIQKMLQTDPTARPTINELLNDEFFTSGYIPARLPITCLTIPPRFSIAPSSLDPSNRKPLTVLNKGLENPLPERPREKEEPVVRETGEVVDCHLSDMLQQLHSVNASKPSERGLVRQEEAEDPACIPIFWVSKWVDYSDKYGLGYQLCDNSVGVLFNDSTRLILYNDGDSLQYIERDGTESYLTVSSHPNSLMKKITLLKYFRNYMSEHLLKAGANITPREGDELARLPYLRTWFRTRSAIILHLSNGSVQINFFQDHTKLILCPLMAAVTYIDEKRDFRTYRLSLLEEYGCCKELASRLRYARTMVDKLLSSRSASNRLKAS
How it was run: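 KINOMEscan competition binding. Binding reactions ran at rt for 1 h. Unbound kinase was captured on an immobilized affinity ligand and quantified by qPCR. Each kinase was tested individually.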

LNCaP = assay: Cytotoxicity against human LNCAP cells expressing wild type BRAF after 72 hrs by cell titer blue assay; type: functional, cell-based
How it was run: (§2)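 Cells were grown in ATCC-recommended media and kept overnight in 0.5% serum. They were then exposed to compound for 72 h, and Cell Titer Blue was added for 3 h. EC50 came from fluorometric concentration−response curves, run in duplicate and repeated at least once.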

COLO-679 = assay: Cytotoxicity against human COLO679 cells expressing BRAF V600E mutant after 72 hrs by cell titer blue assay; type: functional, cell-based; conditions: COLO-679, 72 h; how it was run: as §2
[3] = biological target: Macrophage colony-stimulating factor 1 receptor (Homo sapiens, UniProt P07333); assay: Inhibition of CSF1R in human HEK293 cells after 1 hr by competition binding assay; type: cell-based; how it was run: as §1
Chain of Macrophage colony-stimulating factor 1 receptor (P07333 whole entry): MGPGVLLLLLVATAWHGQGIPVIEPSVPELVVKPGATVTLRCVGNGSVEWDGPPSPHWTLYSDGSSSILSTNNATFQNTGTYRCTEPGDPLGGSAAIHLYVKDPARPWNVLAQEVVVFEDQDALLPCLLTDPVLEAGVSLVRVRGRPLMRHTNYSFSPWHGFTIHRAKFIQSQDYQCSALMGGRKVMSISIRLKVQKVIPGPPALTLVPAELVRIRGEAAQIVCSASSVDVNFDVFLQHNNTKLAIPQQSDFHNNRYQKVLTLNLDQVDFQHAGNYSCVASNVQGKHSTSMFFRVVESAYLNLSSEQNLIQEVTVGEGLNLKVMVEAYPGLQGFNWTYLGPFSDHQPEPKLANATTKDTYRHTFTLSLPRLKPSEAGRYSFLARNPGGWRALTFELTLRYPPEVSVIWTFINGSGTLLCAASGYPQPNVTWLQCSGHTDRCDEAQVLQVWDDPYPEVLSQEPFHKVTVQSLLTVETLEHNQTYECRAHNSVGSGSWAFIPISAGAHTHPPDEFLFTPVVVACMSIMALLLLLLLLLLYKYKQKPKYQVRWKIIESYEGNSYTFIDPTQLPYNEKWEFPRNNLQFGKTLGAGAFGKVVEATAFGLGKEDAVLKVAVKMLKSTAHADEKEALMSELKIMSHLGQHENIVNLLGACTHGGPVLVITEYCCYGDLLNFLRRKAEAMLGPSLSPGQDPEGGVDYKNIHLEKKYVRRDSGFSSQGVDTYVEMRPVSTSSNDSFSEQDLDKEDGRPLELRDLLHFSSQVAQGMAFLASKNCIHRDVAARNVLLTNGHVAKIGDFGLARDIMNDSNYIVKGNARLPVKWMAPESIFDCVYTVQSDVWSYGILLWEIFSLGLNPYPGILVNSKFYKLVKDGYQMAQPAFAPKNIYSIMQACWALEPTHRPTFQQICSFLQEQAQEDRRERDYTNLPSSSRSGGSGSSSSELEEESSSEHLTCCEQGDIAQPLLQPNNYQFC

Mus musculus = assay: Toxicity in athymic nude mouse xenografted with human COLO205 cells at 30 mg/kg, po bid for 14 days measured upto 1 week post dosing; type: organism-based, COLO 205; parameters: dose 30 mg/kg, route oral; conditions: in vivo
How it was run: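 Athymic nude mice (20–25 g) were inoculated subcutaneously in the flank with 1×10^6 Colo-205 cells. At 150–200 mm3 they were randomized (n = 10/group) to oral vehicle (22% HPβCD) or 10, 30 or 100 mg/kg BID for 14 days. Calipers were used three times weekly. Body weight and behavior were monitored, with 7–10 days of follow-up after dosing. Partial regression meant volume falling in ≥3 successive measurements, ending below baseline but still palpable.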

[4] = biological target: Serine/threonine-protein kinase B-raf (Homo sapiens, UniProt P15056, V600E)
Chain of Serine/threonine-protein kinase B-raf (P15056 2-766 V600E limits assumed): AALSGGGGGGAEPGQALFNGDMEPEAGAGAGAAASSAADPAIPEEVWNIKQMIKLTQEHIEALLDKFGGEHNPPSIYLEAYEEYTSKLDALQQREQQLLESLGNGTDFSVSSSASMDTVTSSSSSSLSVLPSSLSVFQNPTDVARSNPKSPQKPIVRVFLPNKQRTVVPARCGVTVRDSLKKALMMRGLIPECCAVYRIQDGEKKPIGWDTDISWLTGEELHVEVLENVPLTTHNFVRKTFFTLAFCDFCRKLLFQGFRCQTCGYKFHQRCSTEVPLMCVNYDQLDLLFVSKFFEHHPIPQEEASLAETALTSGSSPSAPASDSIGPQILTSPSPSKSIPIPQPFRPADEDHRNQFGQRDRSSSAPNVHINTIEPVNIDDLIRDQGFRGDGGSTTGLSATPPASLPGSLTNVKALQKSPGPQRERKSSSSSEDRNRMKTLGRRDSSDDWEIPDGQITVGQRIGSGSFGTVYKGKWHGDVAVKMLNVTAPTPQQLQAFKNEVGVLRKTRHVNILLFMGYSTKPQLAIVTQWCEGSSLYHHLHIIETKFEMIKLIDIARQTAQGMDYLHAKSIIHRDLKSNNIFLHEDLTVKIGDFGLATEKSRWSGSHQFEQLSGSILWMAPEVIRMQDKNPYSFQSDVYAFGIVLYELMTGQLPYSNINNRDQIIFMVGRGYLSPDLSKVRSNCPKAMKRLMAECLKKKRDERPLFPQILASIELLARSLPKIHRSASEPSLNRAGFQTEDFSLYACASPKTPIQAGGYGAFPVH

[5] = Intrinsic clearance in Cynomolgus monkey liver microsomes; type: ADME, Macaca fascicularis, Microsome
How it was run: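 Pooled liver microsomes (0.5 mg/mL) in 0.1 M phosphate pH 7.4 with 6.5 mM MgCl2 and compound at 1 μM (0.2% DMSO). NADPH (1 mM) started the reaction at 37 °C, with minus-NADPH and testosterone controls. Aliquots taken at 0, 5, 15, 30 and 60 min were quenched in acetonitrile; duplicates.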

[6] = Half life in Cynomolgus monkey at 1 mg/kg, iv and 10 mg/kg, po; type: ADME, organism-based, Macaca fascicularis; conditions: in vivo
How it was run: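 Single-dose PK. Rats: male Sprague−Dawley, jugular-catheterized, 1 mg/kg iv in 3:1 PEG400/water (n = 2) and 10 mg/kg po in Pharmatek #6 (n = 3). Female athymic nude mice: 100 mg/kg po in Pharmatek #6 (n = 3). Beagle dogs and male cynomolgus monkeys (n = 3): crossover, 1 mg/kg iv and 10 mg/kg po in 22% HPβCD, overnight fast. Plasma LC-MS/MS to 24 h; noncompartmental parameters, mean ± SD.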

Chain of Phosphatidylinositol 4,5-bisphosphate 3-kinase catalytic subunit beta isoform (P42338 whole entry, canonical isoform): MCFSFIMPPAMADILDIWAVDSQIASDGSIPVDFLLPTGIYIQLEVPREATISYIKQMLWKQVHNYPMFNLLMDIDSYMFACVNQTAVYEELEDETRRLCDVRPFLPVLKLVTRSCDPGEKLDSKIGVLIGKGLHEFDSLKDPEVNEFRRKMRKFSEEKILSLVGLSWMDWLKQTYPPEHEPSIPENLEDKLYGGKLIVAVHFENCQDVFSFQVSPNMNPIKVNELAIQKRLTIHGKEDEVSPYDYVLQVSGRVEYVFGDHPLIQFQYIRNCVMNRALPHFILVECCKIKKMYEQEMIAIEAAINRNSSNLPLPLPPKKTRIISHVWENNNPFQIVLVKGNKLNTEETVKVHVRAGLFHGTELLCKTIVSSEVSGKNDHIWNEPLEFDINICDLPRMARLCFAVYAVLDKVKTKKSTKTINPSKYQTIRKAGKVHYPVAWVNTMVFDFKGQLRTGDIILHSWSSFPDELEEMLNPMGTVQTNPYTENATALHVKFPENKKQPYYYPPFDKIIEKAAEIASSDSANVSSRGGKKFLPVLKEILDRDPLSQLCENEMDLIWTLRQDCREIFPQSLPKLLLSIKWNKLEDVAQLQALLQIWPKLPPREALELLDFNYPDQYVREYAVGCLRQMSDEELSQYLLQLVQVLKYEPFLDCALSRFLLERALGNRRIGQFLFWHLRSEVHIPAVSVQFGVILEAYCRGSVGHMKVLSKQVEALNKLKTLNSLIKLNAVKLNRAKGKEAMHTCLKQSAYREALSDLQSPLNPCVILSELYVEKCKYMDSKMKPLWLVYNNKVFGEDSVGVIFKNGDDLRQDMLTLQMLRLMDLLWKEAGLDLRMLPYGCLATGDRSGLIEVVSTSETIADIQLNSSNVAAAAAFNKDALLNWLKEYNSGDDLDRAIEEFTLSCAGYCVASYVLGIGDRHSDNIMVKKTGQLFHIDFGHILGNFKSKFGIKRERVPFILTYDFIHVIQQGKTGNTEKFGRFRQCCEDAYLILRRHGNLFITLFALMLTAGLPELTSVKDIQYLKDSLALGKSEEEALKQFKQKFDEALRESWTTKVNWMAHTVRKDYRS

- Kd [1]: > 10000 nM
- Kd [2]: > 10000 nM
- Kd [3]: 9 nM
- IC50 [4]: 82 nM
- CLH [5]: < 23 µL/min/mg
- half-life [6]: 4.9 h
Structure (SMILES): COc1cc2ncnc(Oc3cccc(NC(=O)Nc4cc(C(C)(C)C(F)(F)F)on4)c3)c2cc1OC [CEP-32496]
- EC50 (LNCaP): 6630 nM
- EC50 (COLO-679): 211 nM
- Activity (Mus musculus): Non-toxic
